Assays:
[1] = Caco-2 permeability assay; assay type: in vitro ADME; details: human; for efflux ratio at 2 h, 50 μmol/L: Caco-2, pH 7.4; for Papp at 2 h, 50 μmol/L: 2 hrs at 37°C
Summary of the method: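 Caco-2 cells were grown in MEM with 20% FBS at 37 °C and 5% CO2. They were seeded on transwell inserts at 0.165×10^5 cells/insert and cultured 21 days in 10% FBS MEM, with monolayer integrity checked by TEER. Monolayers were washed in HBSS/HEPES (10 mM, pH 7.4). Test compound (50 μmol/L) was added apically or basolaterally and incubated 2 h at 37 °C. The receiver side was quantified by UPLC/MS. Papp = dQ/dt×1/AC0, and efflux ratio = B→A/A→B.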

[2] = Parallel artificial membrane permeability assay; assay type: in vitro ADME; details: PAMPA
Summary of the method: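 Test compound was supplied as a 10 mM DMSO stock and diluted 200-fold in pH 7.4 buffer. It was placed in the donor wells under an artificial lipid membrane filter plate holding pH 7.4 acceptor sink buffer. Plates were incubated 0.5 h at room temperature, with each well magnetically stirred. Donor and acceptor concentrations were measured by UV plate spectrometry in an automated workflow.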

[3] = system: MCF10dcis.com (DCIS) cells; test: Copper accumulation in breast cancer cells measured by ICP-OES; assay type: cell-based, human; details: for difference in ability to accumulate cellular copper versus inactive analogs: 10 μM CuCl2 mixtures, 1 h (8-OHQ vs 2, 3) or 8 hrs (CQ vs 5, 6); for increase of intracellular copper level: compound-copper mixture
[4] = system: breast cancer DCIS cells; test: Cell proliferation assay; assay type: cell-based, human; details: for toxicity of compound alone: DCIS cells, compound without copper, 24 h, MTT
Summary of the method: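 DCIS human breast cancer cells were kept in DMEM/F12 with 5% horse serum, bicarbonate, 10 mM HEPES and antibiotics at 37 °C, 5% CO2. They were grown to 70–80% confluency, then given test compound alone or premixed with CuCl2 at various concentrations for 24 h at 37 °C. Medium was removed before the MTT read-out. Viability is expressed as percent of DMSO-treated cells (mean±SD, n=4).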

[5] = Cu-ligand binding by UV-vis titration; assay type: physicochemical; details: UV-vis titration with CuCl2 in methanol; 0.1 mM compound
[6] = Caco-2, pH 7.4, CaCo2 Papp A/B, apical to basolateral
[7] = Caco-2, pH 7.4, Caco2 Papp B/A, basolateral to apical

| Structure (SMILES) | efflux ratio at 2 h, 50 μmol/L [1] | Papp at 2 h, 50 μmol/L [1, 6] | Papp at 2 h, 50 μmol/L [1, 7] | Papp at 0.5 hr, 50 µM [2] | difference in ability to accumulate cellular copper versus inactive analogs [3] | increase of intracellular copper level [3] | toxicity of compound alone [4] | toxicity of compound alone ([4]; listed as 8-OHQ) | formation of copper complex [5] | toxicity of compound alone ([4]; listed as CQ) | anti-proliferative effect of synthesized copper complex ([4]; unpublished work of the authors) |
| --- | --- | --- | --- | --- | --- | --- | --- | --- | --- | --- | --- |
| Oc1cccc2cccnc12 [Compound 1, 8-hydroxyquinoline, reference compound] | 0.8 | 38 ± 14.8 ×10⁻⁶ cm/s | 29 ± 1.1 ×10⁻⁶ cm/s | 21.3 ± 1.6 ×10⁻⁶ cm/s | at least 100 fold | 135 fold | some toxicity | much less or no toxicity | bind to copper and form complexes | – | – |
| COc1cccc2cccnc12 [Compound 2, 8-methoxyquinoline] | 0.6 | 48.3 ± 2.6 ×10⁻⁶ cm/s | 29.9 ± 0.7 ×10⁻⁶ cm/s | 68.2 ± 10.9 ×10⁻⁶ cm/s | – | did not change the accumulation of intracellular copper | – | – | could not form complexes with copper | – | – |
| CCOc1cccc2cccnc12 [Compound 3, 8-ethoxyquinoline] | 0.5 | 20.7 ± 14.6 ×10⁻⁶ cm/s | 9.4 ± 2.5 ×10⁻⁶ cm/s | 72.6 ± 24.8 ×10⁻⁶ cm/s | – | did not change the accumulation of intracellular copper | – | – | could not form complexes with copper | – | – |
| Oc1c(I)cc(Cl)c2cccnc12 [Compound 4, 5-chloro-7-iodo-8-hydroxyquinoline, reference compound] | 0.7 | 47.3 ± 6.1 ×10⁻⁶ cm/s | 31.5 ± 2.2 ×10⁻⁶ cm/s | 33.4 ± 3.1 ×10⁻⁶ cm/s | 40–50 fold | – | some toxicity | – | bind to copper and form complexes | much less or no toxicity | – |
| COc1c(I)cc(Cl)c2cccnc12 [Compound 5, 5-chloro-7-iodo-8-methoxyquinoline] | 0.6 | 21.5 ± 3.1 ×10⁻⁶ cm/s | 12.5 ± 1.6 ×10⁻⁶ cm/s | 77.9 ± 5.4 ×10⁻⁶ cm/s | – | did not change the accumulation of intracellular copper | – | – | could not form complexes with copper | – | – |
| COc1ccc(Cl)c2cccnc12 [Compound 6, 5-chloro-8-methoxyquinoline] | 0.7 | 60.4 ± 2.4 ×10⁻⁶ cm/s | 41.3 ± 2.7 ×10⁻⁶ cm/s | 30.8 ± 4.9 ×10⁻⁶ cm/s | – | did not change the accumulation of intracellular copper | – | – | could not form complexes with copper | – | – |
| [Cu+2].[O-]c1cccc2cccnc12.[O-]c1cccc2cccnc12 [Cu [8-OHQ]2] | – | – | – | – | – | – | – | – | – | – | comparable to their copper mixtures |
